The record followed here is ChEMBL document CHEMBL1949512, “RO4383596, an orally active KDR, FGFR, and PDGFR inhibitor: synthesis and biological evaluation” (Bioorg Med Chem, 2005).

One may read the Cmax as the maximum level reached in the sampled fluid or tissue. One may read the pIC50 as the negative decadic logarithm of the IC50, by convention in mol/L. One may read the inhibition in vivo as the share of the control response that was lost under treatment. In general, AUC refers to concentration integrated over time. Read a low AUC as less exposure. What is called Tmax is the time at which the peak concentration occurs. One may read the clearance as the rate of elimination divided by the concentration. The term bioavailability denotes the share of a dose that reaches the circulation, judged against a reference dose that is usually intravenous. Read a low bioavailability as poor availability.

Data set [1] can be described thus: Cmax in […] mouse at 100 mg/kg, po. It counts as ADME, organism-based. The arrangement: dose 100 mg/kg, route oral. The following applies: in vivo. In a few lines:
(§1)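 A separate group of female mice received one 100 mg/kg oral dose. Median PK parameters were calculated for that cohort.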

For a further data set, the system named is RKO. Nature of the data set: Antiproliferative activity against human RKO cells.
Data set [2] has as its system Mus musculus. Kind of data set: Antiangiogenic activity in C57/BL6 mouse cornea assessed as inhibition of bFGF-induced angiogenesis at 100 mg/kg, po bid for 5 days by corneal pocket assay relative to control. It counts as functional. The following applies: 120 h. The method, boiled down:
(§2)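 bFGF-impregnated pellets were implanted in corneas of female C57/BL6 mice aged 5–7 weeks. Oral dosing twice daily began the same day for 5 days. The neovascularized area was quantitated against vehicle-treated animals (2% Klucel LF, 0.1% Tween 80 in water).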

A short description of data set [3]: Volume of distribution at steady state in athymic nude mouse at 10 mg/kg, iv. Details: dose 10 mg/kg, route intravenous. Type of data set: ADME, organism-based. The following applies: in vivo, read-out: Vdss. The method, boiled down: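 Athymic nude mice given single 10 mg/kg iv dose in 2% DMA, 10% PEG400, 88% of 40% HPBCD in water, 0.2 mL. Blood at 1, 5, 15, 30 min and 1, 2, 4, 8, 16, 24 h; EDTA plasma, LC-MS/MS. Composite Vdss by non-compartmental analysis.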

The test system of data set [4] is Mus musculus. Kind of data set: Antiangiogenic activity in C57/BL6 mouse cornea assessed as inhibition of VEGF-induced angiogenesis at 25 mg/kg, po bid for 7 days by corneal pocket assay relative to control. It counts as functional. To be noted: 168 h. The method, boiled down: (§3)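 VEGF-impregnated pellets were implanted in corneas of female C57/BL6 mice aged 5–7 weeks. Oral twice-daily dosing started the same day and ran 7 days. The area of vascularization was then quantitated relative to animals given vehicle (2% Klucel LF, 0.1% Tween 80 in water).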

In data set [5] the test system is Mus musculus. Nature of the data set: Antiangiogenic activity in C57/BL6 mouse cornea assessed as inhibition of VEGF-induced angiogenesis at 100 mg/kg, po bid for 7 days by corneal pocket assay relative to control. It counts as functional. The following applies: 168 h. In a few lines:
as §3

A short description of data set [6]: AUC in athymic nude mouse at 10 mg/kg, iv. It counts as ADME, organism-based. Details: dose 10 mg/kg, route intravenous. The following applies: plasma. The method, boiled down: (§4)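 Athymic nude mice received one dose, either iv 10 mg/kg in 2% DMA/10% PEG400/88% of 40% HPBCD in water, or po 50 mg/kg in 2% Klucel LF/0.1% Tween 80. Retro-orbital or terminal cardiac blood was drawn from 1 min (iv) or 5 min (po) to 24 h into EDTA. Plasma was analysed by LC-MS/MS. Composite parameters were obtained by non-compartmental analysis, with AUC extrapolated to infinity.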

The test system of another data set is HUVEC. Kind of data set: Antiangiogenic activity in HUVEC assessed as inhibition of bFGF-induced cell proliferation. To be noted: Homo sapiens.
Data set [7] in a line: Tmax in Wistar rat at 50 mg/kg, po. The following applies: in vivo. Details: dose 50 mg/kg, route oral. It counts as ADME, organism-based. In a few lines:
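Wistar rats, single oral dose 50 mg/kg as suspension in 2% Klucel LF, 0.1% Tween 80 in water, 5 mL/kg. Jugular catheter blood at 5, 15, 30 min and 1, 3, 6, 12, 24, 48 h; EDTA plasma, LC-MS/MS. Tmax taken from concentration–time profiles; individual-animal parameters averaged.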

Another data set has as its target T1, Ephrin type-B receptor 3 (Homo sapiens, UniProt P54753).
T1 sequence (P54753 whole entry): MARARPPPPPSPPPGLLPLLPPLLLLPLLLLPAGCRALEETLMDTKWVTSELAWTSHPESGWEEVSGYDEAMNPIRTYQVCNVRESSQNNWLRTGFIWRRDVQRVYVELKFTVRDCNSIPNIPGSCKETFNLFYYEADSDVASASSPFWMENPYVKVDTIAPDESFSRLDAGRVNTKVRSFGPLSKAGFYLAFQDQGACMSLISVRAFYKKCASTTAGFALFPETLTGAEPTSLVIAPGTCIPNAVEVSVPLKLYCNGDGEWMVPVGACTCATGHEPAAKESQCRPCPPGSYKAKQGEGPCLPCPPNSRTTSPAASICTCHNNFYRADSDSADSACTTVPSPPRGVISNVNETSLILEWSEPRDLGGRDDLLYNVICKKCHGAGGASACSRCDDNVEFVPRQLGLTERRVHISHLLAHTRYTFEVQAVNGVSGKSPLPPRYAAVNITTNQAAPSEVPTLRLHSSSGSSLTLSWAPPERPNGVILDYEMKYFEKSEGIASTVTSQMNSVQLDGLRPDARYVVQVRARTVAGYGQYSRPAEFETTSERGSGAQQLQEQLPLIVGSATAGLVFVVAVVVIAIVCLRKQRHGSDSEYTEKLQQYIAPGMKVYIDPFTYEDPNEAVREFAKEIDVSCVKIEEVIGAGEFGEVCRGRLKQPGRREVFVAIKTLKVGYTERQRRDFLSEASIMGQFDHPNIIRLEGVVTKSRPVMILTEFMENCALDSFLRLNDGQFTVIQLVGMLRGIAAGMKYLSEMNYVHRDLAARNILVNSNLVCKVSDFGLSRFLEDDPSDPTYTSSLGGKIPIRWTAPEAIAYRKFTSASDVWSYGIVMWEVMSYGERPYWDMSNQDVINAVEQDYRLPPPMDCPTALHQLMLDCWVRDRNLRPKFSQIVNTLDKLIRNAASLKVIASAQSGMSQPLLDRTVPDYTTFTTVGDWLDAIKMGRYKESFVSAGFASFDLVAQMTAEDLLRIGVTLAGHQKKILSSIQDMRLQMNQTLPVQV
Kind of data set: Inhibition of EphB3.

For data set [8], the system named is Mus musculus. Kind of data set: Antiangiogenic activity in C57/BL6 mouse cornea assessed as inhibition of bFGF-induced angiogenesis at 25 mg/kg, po bid for 5 days by corneal pocket assay relative to control. Type of data set: functional. The following applies: 120 h. The method, boiled down: as §2
For data set [9], the target named is Platelet-derived growth factor receptor (Homo sapiens, UniProt P09619+P16234). Kind of data set: Inhibition of human recombinant His-tagged intracellular domain of PDGFR using biotin-EEEEYFELV as substrate by HTRF assay. (In general: TR-FRET usually uses a lanthanide donor and a delayed reading to cut background.)
The subject of data set [10] is Mus musculus. Nature of the data set: Dose normalized AUC in […] mouse at 100 mg/kg, po. It counts as ADME, organism-based. Details: dose 100 mg/kg, route oral. The following applies: in vivo. In a few lines: as §1
Data set [11] is described as follows: Cmax in athymic nude mouse at 50 mg/kg, po. It counts as ADME, organism-based. Details: dose 50 mg/kg, route oral. The following applies: in vivo. In a few lines: as §4
Data set [12] in a line: Cmax in C57/BL6 mouse at 100 mg/kg, po bid for 5 days. Type of data set: ADME, organism-based. Details: dose 100 mg/kg, route oral. To be noted: in vivo. The method, boiled down:
(§5)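 Female C57/BL6 mice were dosed orally twice daily for 5 days with a suspension in 2% Klucel LF/0.1% Tween 80 in water. Six mice per dose were split into two subgroups of three, each sampled at alternate time points. Retro-orbital blood was taken at 0, 1, 4 and 8 h post-dose into EDTA, and plasma was analysed by LC-MS/MS. Parameters come from mean concentrations; AUC0–8h by linear trapezoidal rule; Cmax and Tmax as observed.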

The nature of data set [13]: Clearance in athymic nude mouse at 10 mg/kg, iv. The following applies: in vivo. It counts as ADME, organism-based. The arrangement: dose 10 mg/kg, route intravenous. In a few lines:
as §4

The nature of data set [14]: Oral bioavailability in athymic nude mouse at 50 mg/kg. To be noted: in vivo. Type of data set: ADME, organism-based. In a few lines:
as §4

Data set [15] is described as follows: AUC in Wistar rat at 50 mg/kg, po. It counts as ADME, organism-based. The following applies: plasma. The arrangement: dose 50 mg/kg, route oral. In a few lines: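 Wistar rats received one dose, either iv 5 mg/kg via femoral arterial catheter (2% DMA/10% PEG400/88% of 40% HPBCD) or po 50 mg/kg (2% Klucel LF/0.1% Tween 80). Blood came from an implanted jugular catheter, up to 24 h (iv) or 48 h (po), into EDTA. Plasma LC-MS/MS; individual non-compartmental parameters were averaged.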

A short description of data set [16]: Tmax in C57/BL6 mouse at 100 mg/kg, po bid for 5 days. Type of data set: ADME, organism-based. The following applies: in vivo. The arrangement: dose 100 mg/kg, route oral. The method, boiled down: as §5

pIC50: −log10 of the molar value.

As for `COc1ccc(N2Cc3cnc(Nc4ccccc4)nc3N([C@@H]3CC[C@@H](O)C3)C2=O)cc1` (racemic), the Cmax in data set [1] came out at 37600 ng/mL; in [11], 16500 ng/mL; in [12], 47700 ng/mL. Further, the pIC50 in the data set on RKO is 5.64; in the data set with HUVEC, 6.82; on Ephrin type-B receptor 3 it was 5.96; in data set [9], 7.48. Further, the inhibition in vivo at 100 mg/kg in the data set with Mus musculus [2] was 97%; in the data set with Mus musculus [5], 99%. Moreover, the Vd in [3] amounted to 1.9 L/kg. Moreover, the inhibition in vivo at 25 mg/kg came to 81% with Mus musculus [4] and 72% with Mus musculus [8]. The values for the AUC in [6] and in data set [15] were 11100 ng·h/mL and 26500 ng·h/mL, respectively. For the same compound, the figures for the Tmax in data set [7] and in data set [16] were 5.3 h and 0.5 h, respectively. Also, in the data set with Mus musculus [10], the AUC/dose was determined as 1458 ng·h/mL/mg/kg. The clearance in data set [13] is 15.1 mL/min/kg. Besides, in data set [14], the bioavailability was 93%.
